Data: ChEMBL document CHEMBL4396869, “Design and Synthesis of Selective Phosphodiesterase 4D (PDE4D) Allosteric Inhibitors for the Treatment of Fragile X Syndrome and Other Brain Disorders” (J Med Chem, 2019)
Active and inactive are the calls of the source. No cut-off for these calls is given here.

Tests used:
[1] = Toxicity in rat assessed as effect on CNS up to 60 mg/kg, po; format: organism-based; conditions: in vivo
[2] = Stability in human liver microsomes assessed as parent compound remaining at 1 uM measured after 30 mins by LC-MS/MS analysis; format: ADME, Microsome; conditions: read-out: Stability
Procedure, shortened: (§1)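 Liver microsome stability run by a contract lab using standard protocols. Parent compound remaining measured after 30 min incubation.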

[3] = Protein binding in mouse plasma; format: ADME, cell-free; conditions: read-out: PPB
Cytochrome P450 3A4 = Cytochrome P450 3A4 (Homo sapiens, UniProt P08684); assay: Inhibition of CYP3A4 (unknown origin) by fluorescence-based assay; format: ADME
Procedure, shortened: (§2)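 CYP inhibition run with a fluorescent substrate by a contract laboratory under standard protocols; IC50 reported.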

[4] = Oral bioavailability in dog; format: ADME, organism-based, Canis lupus familiaris; conditions: in vivo
[5] = target: cAMP and cAMP-inhibited cGMP 3',5'-cyclic phosphodiesterase 10A (Homo sapiens, UniProt Q9Y233); assay: Inhibition of recombinant human N-terminal GST-tagged PDE10A1 (2 to 789 residues) expressed in baculovirus infected Sf9 cells using FAM-cAMP as substrate incubated for 60 mins by fluorescence assay; conditions: sf9, 1 h
[6] = target: Dual specificity calcium/calmodulin-dependent 3',5'-cyclic nucleotide phosphodiesterase 1A (Homo sapiens, UniProt P54750); assay: Inhibition of recombinant human full length N-terminal GST-tagged PDE1A5 expressed in baculovirus infected Sf9 insect cells using FAM-cAMP as substrate measured after 1 hr by fluorescence assay; conditions: sf9, 1 h
[7] = target: 3',5'-cyclic-AMP phosphodiesterase 4C (Homo sapiens, UniProt Q08493); assay: Inhibition of recombinant human full length N-terminal GST-tagged PDE4C1 expressed in baculovirus infected Sf9 cells using FAM-cAMP as substrate incubated for 60 mins by fluorescence assay; conditions: sf9, 1 h
[8] = target: 3',5'-cyclic-AMP phosphodiesterase 4A (Homo sapiens, UniProt P27815); assay: Inhibition of recombinant N-terminal GST-tagged human PDE4A10 (2 to 825 residues) expressed in baculovirus infected Sf9 cells using FAM-cAMP as substrate incubated for 60 mins by fluorescence assay; conditions: sf9, 1 h
[9] = target: T1, 3',5'-cyclic-AMP phosphodiesterase 4B (Homo sapiens, UniProt Q07343); assay: Inhibition of recombinant human N-terminal GST-tagged PDE4B3 (2 to 721 residues) expressed in baculovirus infected Sf9 cells using FAM-cAMP as substrate incubated for 60 mins by fluorescence assay; conditions: sf9, 1 h
[10] = (§3) Inhibition of recombinant human His6-tagged PDE4D UCR2 deletion mutant catalytic domain expressed in baculovirus infected Sf9 insect cells using cAMP as substrate preincubated for 5 to 10 mins followed by substrate addition and measured for 10 mins by yeast myokinase/pyruvate kinase/lactate dehydrogenase-coupled fluorescence assay relative to control
[11] = as §3, with “PDE4D7 UCR1 S129D” for “PDE4D UCR2 deletion”, “mutant” for “mutant catalytic domain”
[12] = Toxicity in rat assessed as inappetence at 100 mg/kg, po; format: organism-based; conditions: in vivo
[13] = Inhibition of recombinant human His6-tagged PDE4D7 UCR1 S129D mutant expressed in baculovirus infected Sf9 insect cells using cAMP as substrate preincubated for 5 to 10 mins followed by substrate addition and measured for 10 mins in presence of BSA by yeast myokinase/pyruvate kinase/lactate dehydrogenase-coupled fluorescence assay
Cytochrome P450 2C19 = Cytochrome P450 2C19 (Homo sapiens, UniProt P33261); assay: Inhibition of […] (unknown origin) by fluorescence-based assay; format: ADME; procedure, shortened: as §2
[14] = Vascular toxicity in dog measured for 90 days; set-up: species or system Canis lupus familiaris; conditions: in vivo, 2160 h
[15] = Vascular toxicity in rat during 28 days study by microscopic analysis; conditions: in vivo, 672 h
[16] = Stability in mouse liver microsomes assessed as parent compound remaining at 1 uM measured after 30 mins by LC-MS/MS analysis; format: ADME, Microsome; conditions: read-out: Stability; procedure, shortened: as §1
[17] = target: cGMP-specific 3',5'-cyclic phosphodiesterase (Homo sapiens, UniProt O76074); assay: Inhibition of recombinant human N-terminal GST-tagged PDE5A1 expressed in baculovirus infected Sf9 cells using FAM-cGMP as substrate incubated for 60 mins by fluorescence assay; conditions: sf9, 1 h
[18] = Protein binding in rat plasma; format: ADME, cell-free; conditions: read-out: PPB
Cytochrome P450 2C9 = Cytochrome P450 2C9 (Homo sapiens, UniProt P11712); assay: Inhibition of CYP2C9 (unknown origin) by fluorescence-based assay; format: ADME; procedure, shortened: as §2
[19] = Stability in dog liver microsomes assessed as parent compound remaining at 1 uM measured after 30 mins by LC-MS/MS analysis; format: ADME, Canis lupus familiaris, Microsome; conditions: read-out: Stability; procedure, shortened: as §1
[20] = target: T1, 3',5'-cyclic-AMP phosphodiesterase 4B; assay: Inhibition of recombinant N-terminal GST-tagged/C-terminal His-tagged full length human PDE4B2 expressed in baculovirus infected Sf9 cells using FAM-cAMP as substrate incubated for 60 mins by fluorescence assay; conditions: sf9, 1 h
[21] = target: Dual specificity calcium/calmodulin-dependent 3',5'-cyclic nucleotide phosphodiesterase 1C (Homo sapiens, UniProt Q14123); assay: Inhibition of recombinant human N-terminal GST-tagged PDE1C (2 to 634 residues) expressed in baculovirus infected Sf9 insect cells using FAM-cAMP as substrate measured after 1 hr by fluorescence assay; conditions: sf9, 1 h
[22] = Stability in rat liver microsomes assessed as parent compound remaining at 1 uM measured after 30 mins by LC-MS/MS analysis; format: ADME, Microsome; conditions: read-out: Stability; procedure, shortened: as §1
[23] = Toxicity in rat assessed as weight loss at 100 mg/kg, po; format: organism-based; conditions: in vivo
[24] = Toxicity in rat assessed as pulmonary effect up to 60 mg/kg, po; format: organism-based; conditions: in vivo
[25] = Cmax in ICR mouse at 30 mg/kg, po; conditions: in vivo
[26] = target: Dual 3',5'-cyclic-AMP and -GMP phosphodiesterase 11A (Homo sapiens, UniProt Q9HCR9); assay: Inhibition of recombinant human full length N-terminal GST-tagged PDE11A expressed in baculovirus infected Sf9 cells using FAM-cAMP as substrate incubated for 60 mins by fluorescence assay; conditions: sf9, 1 h
Cytochrome P450 2D6 = Cytochrome P450 2D6 (Homo sapiens, UniProt P10635); assay: Inhibition of CYP2D6 (unknown origin) by fluorescence-based assay; format: ADME; procedure, shortened: as §2
[27] = target: cGMP-dependent 3',5'-cyclic phosphodiesterase (Homo sapiens, UniProt O00408); assay: Inhibition of recombinant human full length N-terminal thrombin cleavage site-fused/GST-tagged PDE2A expressed in baculovirus infected Sf9 insect cells using FAM-cAMP as substrate measured after 60 mins by fluorescence assay; conditions: sf9, 1 h
[28] = target: T2, 3',5'-cyclic-AMP phosphodiesterase 4D (Homo sapiens, UniProt Q08499); assay: Inhibition of recombinant human full length N-terminal GST-tagged PDE4D3 expressed in baculovirus infected Sf9 cells using FAM-cAMP as substrate incubated for 60 mins by fluorescence assay; conditions: sf9, 1 h
[29] = target: T1, 3',5'-cyclic-AMP phosphodiesterase 4B; assay: Inhibition of recombinant N-terminal GST-tagged full length human PDE4B1 expressed in baculovirus infected Sf9 cells using FAM-cAMP as substrate incubated for 60 mins by fluorescence assay; conditions: sf9, 1 h
[30] = target: T2, 3',5'-cyclic-AMP phosphodiesterase 4D; assay: as §3, with “PDE4D2” for “PDE4D UCR2 deletion mutant catalytic domain”; conditions: sf9, 10 min
[31] = Toxicity in dog assessed as tremor at 100 mg/kg, po; format: organism-based, Canis lupus familiaris; conditions: in vivo
[32] = Oral bioavailability in C57Bl6 mouse; format: ADME, organism-based; conditions: in vivo
[33] = Toxicity in dog assessed as emesis at 100 mg/kg, po; format: organism-based, Canis lupus familiaris; conditions: in vivo
Mustela putorius furo = assay: Induction of emesis in ferret up to 30 mg/kg, po; format: organism-based; conditions: in vivo

T1 sequence (Q07343 whole entry, the tested form may be a part): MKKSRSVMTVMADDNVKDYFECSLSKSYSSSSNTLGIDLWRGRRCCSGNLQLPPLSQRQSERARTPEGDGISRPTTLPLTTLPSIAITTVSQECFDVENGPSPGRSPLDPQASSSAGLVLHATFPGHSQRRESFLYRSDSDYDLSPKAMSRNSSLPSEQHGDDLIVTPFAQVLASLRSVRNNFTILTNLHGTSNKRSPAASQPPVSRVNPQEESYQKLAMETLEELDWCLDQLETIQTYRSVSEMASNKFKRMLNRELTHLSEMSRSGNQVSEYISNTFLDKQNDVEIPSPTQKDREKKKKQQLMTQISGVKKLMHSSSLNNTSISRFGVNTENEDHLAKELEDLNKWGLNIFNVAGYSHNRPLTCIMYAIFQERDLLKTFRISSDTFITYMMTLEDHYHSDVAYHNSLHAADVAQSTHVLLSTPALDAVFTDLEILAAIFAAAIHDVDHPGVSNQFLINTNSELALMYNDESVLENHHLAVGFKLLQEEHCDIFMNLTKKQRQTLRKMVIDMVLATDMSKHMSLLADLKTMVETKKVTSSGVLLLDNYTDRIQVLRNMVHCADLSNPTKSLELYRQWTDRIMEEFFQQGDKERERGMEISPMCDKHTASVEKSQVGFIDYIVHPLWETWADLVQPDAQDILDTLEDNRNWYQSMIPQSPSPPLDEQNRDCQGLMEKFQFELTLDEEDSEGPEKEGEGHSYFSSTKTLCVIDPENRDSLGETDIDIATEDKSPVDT
T2 sequence (Q08499 whole entry): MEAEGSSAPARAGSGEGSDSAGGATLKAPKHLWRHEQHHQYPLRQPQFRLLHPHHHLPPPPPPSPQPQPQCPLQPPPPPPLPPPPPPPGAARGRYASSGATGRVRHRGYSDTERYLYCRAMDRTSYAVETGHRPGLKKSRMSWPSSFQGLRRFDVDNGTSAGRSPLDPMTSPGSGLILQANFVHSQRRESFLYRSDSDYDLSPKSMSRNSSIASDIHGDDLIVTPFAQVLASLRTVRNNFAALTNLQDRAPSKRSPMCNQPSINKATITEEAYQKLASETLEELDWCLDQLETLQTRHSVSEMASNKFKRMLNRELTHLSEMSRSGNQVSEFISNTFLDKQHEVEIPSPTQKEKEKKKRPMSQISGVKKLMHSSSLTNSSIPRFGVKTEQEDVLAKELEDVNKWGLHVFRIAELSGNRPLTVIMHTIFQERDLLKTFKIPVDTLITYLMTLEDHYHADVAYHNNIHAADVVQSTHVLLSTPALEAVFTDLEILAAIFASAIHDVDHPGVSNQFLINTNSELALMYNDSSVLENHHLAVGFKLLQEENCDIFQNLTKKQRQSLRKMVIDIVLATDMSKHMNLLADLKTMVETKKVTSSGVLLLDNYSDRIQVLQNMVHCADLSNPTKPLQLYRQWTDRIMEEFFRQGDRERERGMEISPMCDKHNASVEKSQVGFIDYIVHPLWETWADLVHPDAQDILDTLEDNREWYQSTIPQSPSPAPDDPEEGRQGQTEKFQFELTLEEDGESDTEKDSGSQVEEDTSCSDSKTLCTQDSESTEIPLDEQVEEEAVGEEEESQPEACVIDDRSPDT
Dual 3',5'-cyclic-AMP and -GMP phosphodiesterase 11A, sequence (Q9HCR9 whole entry): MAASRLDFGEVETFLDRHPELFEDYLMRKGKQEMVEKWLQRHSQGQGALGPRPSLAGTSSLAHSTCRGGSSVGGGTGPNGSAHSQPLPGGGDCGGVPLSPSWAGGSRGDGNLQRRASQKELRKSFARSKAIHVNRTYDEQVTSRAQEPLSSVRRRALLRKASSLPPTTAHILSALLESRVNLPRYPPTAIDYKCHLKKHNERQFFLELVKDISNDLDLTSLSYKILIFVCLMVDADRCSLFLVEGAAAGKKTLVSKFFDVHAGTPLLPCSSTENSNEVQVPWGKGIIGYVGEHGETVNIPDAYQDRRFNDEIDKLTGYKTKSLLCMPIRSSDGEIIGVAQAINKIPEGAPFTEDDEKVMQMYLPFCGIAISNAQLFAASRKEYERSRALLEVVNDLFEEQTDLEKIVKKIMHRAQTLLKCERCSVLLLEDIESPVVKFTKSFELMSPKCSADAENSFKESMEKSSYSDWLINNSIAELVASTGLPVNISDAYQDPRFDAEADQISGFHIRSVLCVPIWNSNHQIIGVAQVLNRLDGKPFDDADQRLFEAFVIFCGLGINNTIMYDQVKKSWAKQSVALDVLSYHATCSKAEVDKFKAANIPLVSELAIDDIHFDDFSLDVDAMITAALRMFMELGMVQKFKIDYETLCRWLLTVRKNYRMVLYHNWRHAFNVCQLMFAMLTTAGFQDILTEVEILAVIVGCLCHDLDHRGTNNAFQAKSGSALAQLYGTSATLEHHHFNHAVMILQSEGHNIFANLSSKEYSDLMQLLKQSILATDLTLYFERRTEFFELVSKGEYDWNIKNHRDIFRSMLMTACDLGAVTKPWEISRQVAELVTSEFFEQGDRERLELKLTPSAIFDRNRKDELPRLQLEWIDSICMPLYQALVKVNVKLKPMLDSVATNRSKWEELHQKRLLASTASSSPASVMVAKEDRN
cGMP-dependent 3',5'-cyclic phosphodiesterase, sequence (O00408 whole entry, the tested form may be a part): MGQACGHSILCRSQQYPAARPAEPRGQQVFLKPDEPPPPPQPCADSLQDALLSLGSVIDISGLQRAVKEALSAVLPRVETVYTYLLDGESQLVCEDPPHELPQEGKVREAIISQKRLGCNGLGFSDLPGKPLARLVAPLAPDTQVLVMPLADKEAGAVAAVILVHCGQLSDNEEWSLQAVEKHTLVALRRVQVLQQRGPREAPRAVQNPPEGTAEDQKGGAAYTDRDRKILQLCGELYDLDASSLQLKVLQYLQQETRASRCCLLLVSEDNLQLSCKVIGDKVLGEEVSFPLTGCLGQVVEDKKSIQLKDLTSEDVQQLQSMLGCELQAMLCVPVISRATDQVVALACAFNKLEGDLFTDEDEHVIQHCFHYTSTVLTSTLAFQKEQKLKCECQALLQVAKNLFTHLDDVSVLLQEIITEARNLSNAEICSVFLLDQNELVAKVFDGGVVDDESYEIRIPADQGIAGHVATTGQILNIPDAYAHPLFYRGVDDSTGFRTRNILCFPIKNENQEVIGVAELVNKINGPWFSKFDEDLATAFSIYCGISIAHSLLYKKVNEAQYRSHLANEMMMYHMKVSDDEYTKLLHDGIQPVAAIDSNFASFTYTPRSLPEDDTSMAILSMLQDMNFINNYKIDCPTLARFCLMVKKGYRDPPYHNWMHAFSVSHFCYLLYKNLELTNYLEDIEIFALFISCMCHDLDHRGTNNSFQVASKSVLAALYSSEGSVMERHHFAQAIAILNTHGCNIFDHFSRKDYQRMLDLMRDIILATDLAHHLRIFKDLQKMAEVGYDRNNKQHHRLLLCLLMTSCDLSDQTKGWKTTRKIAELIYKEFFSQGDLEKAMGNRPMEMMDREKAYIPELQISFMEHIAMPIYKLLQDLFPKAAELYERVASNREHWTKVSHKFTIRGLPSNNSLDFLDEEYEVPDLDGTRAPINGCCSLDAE
Cytochrome P450 3A4, sequence (P08684 whole entry): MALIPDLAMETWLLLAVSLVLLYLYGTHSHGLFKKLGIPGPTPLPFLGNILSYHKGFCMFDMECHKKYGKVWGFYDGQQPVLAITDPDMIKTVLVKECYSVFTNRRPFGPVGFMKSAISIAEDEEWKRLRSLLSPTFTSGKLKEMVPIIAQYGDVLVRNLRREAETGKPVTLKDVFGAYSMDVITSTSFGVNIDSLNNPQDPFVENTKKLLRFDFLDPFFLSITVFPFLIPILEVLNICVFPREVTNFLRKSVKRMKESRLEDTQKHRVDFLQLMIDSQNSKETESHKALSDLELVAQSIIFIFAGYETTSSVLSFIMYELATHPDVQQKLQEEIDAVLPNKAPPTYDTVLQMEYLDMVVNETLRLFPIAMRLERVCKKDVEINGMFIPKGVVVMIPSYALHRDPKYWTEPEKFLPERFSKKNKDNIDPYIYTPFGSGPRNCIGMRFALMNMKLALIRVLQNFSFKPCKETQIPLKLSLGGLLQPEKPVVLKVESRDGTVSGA
Cytochrome P450 2C9, sequence (P11712 whole entry): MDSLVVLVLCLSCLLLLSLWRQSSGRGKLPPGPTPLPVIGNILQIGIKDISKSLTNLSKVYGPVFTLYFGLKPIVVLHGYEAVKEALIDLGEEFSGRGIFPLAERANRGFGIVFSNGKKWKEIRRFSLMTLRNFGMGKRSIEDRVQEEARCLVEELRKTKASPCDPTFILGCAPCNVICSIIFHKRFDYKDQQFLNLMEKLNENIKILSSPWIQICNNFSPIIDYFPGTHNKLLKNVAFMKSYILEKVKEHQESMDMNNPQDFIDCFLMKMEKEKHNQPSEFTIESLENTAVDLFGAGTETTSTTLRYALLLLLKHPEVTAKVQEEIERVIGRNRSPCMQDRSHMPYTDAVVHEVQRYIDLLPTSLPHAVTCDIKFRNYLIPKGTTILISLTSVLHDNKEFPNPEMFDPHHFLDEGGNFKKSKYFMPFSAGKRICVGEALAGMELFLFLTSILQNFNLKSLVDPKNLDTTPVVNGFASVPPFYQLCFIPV
Cytochrome P450 2D6, sequence (P10635 whole entry, the tested form may be a part): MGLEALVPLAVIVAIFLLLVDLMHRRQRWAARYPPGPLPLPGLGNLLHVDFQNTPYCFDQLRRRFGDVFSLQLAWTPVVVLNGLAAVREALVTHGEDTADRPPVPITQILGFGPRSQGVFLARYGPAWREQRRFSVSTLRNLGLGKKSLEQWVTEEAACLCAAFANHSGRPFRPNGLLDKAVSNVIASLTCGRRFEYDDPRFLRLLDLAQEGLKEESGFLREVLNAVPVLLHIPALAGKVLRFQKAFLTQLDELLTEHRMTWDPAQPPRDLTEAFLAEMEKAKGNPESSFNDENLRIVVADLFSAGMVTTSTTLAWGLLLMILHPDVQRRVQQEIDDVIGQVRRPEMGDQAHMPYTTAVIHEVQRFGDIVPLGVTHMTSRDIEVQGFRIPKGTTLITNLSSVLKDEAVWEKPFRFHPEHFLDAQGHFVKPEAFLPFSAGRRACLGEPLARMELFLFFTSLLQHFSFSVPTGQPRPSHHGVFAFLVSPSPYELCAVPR

Compound: O=C(O)Cc1ccc(Cc2cc(-c3cccc(Cl)c3)nc(C(F)(F)F)c2)cc1 [ZATOLMILAST]
- Activity [1]: Non-Toxic
- remaining at 0.5 h, 1 µM [2]: 88 to 100%
- fraction unbound [3]: 0.002 to 0.005
- IC50 (Cytochrome P450 3A4): 15 µM
- bioavailability [4]: 80 to 100%
- inhibition (INH) [5]: Not Active
- inhibition (INH) [6]: Not Active
- inhibition (INH) [7]: Not Active
- inhibition (INH) [8]: Not Active
- inhibition (INH) [9]: Not Active
- inhibition [10]: inactive
- Imax [11]: 90.2%
- Activity [12]: Toxic
- inhibition [13]: Active
- IC50 (Cytochrome P450 2C19): 43 µM
- Activity [14]: Non-Toxic
- Activity [15]: Non-Toxic
- remaining at 0.5 h, 1 µM [16]: 88 to 100%
- inhibition (INH) [17]: Not Active
- fraction unbound [18]: 0.002 to 0.005
- IC50 (Cytochrome P450 2C9): > 51 µM
- remaining at 0.5 h, 1 µM [19]: 88 to 100%
- inhibition (INH) [20]: Not Active
- inhibition (INH) [21]: Not Active
- remaining at 0.5 h, 1 µM [22]: 88 to 100%
- Activity [23]: Toxic
- Activity [24]: Non-Toxic
- Cmax [25]: 11475 ng/mL
- inhibition (INH) [26]: Not Active
- IC50 (Cytochrome P450 2D6): > 100 µM
- inhibition (INH) [27]: Not Active
- inhibition (INH) [28]: Not Active
- inhibition (INH) [29]: Not Active
- inhibition (INH) [30]: Not Active
- Activity [31]: Toxic
- F [32]: 82%
- Activity [33]: Toxic
- Activity (Mustela putorius furo): Non-Toxic
